For orientation: T/C means the result in the treated group divided by that in the control group, in per cent. A word on the ΔTm: it is the change in melting temperature against a reference sample.

These results are taken from ChEMBL document CHEMBL1122183, “Enhanced antitumor properties of 3'-(4-morpholinyl) and 3'-(4-methoxy-1-piperidinyl) derivatives of 3'-deaminodaunorubicin” (1982).

For experiment [1], the system named is L1210. Description: Concentration of drug necessary to reduce by 50% the incorporation of tritiated thymidine in the DNA of actively growing L1210 cells. The format is functional, Mus musculus. Particulars: read-out: ED50 (the source's name). The method in brief:
(§1)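 Actively growing L1210 cells. Drug first dissolved in Me2SO, giving 1% final Me2SO. Incorporation of [3H]thymidine into DNA and [3H]uridine into RNA measured. ED50 is the drug concentration that reduces incorporation by 50%.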

The test system of a further experiment is P388. Kind of experiment: Antitumor efficacy at optimal dose of compound was measured against P388 leukemia in mice. Format: functional, Mus musculus. The method in brief:
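Mice inoculated ip with P388 cells on day 0, then dosed on days 5, 9 and 13 across a series of doses, under NCI protocols. % T/C is the ratio of mean survival time of treated to untreated mice ×100; T/C >120 taken as active. Values are averages of two tests, or one test where only one was run.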

Another experiment is filed under the species Mus musculus. Kind of experiment: Percentage rate of O2 consumption by liver microsomes and NADPH in the presence compared to the rate in presence of doxorubicin. The format is functional. The method in brief:
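Rate of O2 consumption by liver microsomes with NADPH measured with the analogue at a single drug concentration. Expressed as a percentage of the rate obtained with doxorubicin.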
A general note: Liver microsomes are a subcellular fraction often used to study metabolism.

The test system of another experiment is Nucleic Acid. Description: Thermal denaturation temperature (Tm) of isolated calf thymus helical DNA was measured. The format is functional. Particulars: Bos taurus. The method in brief:
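Calf thymus DNA (P) 5.2 × 10^-5 M and drug 5.2 × 10^-6 M in 0.01 M phosphate buffer, pH 7, with EDTA and 5% final Me2SO. ΔTm is Tm of the DNA–drug complex minus Tm of DNA alone. Values <1 are read as insignificant binding.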

The subject of experiment [2] is L1210. Kind of experiment: Concentration of drug necessary to reduce by 50% the incorporation of tritiated uridine in the RNA of actively growing L1210 cells. The format is functional, Mus musculus. Conditions: read-out: ED50 (the source's name). The method in brief: as §1

pEC50: −log10 of the molar value. Where “and” joins values, the source holds several entries; their conditions need not be identical. Equal values may be shown once.

With `COc1cccc2c1C(=O)c1c(O)c3c(c(O)c1C2=O)C[C@@](O)(C(C)=O)C[C@@H]3OC1CC(NC2CCOCC2)C(O)C(C)O1` (stereo partly specified), the pEC50 was 5.70 in the experiment with L1210 [1] (Mus musculus, L1210) and 6.21 in the experiment on L1210 [2] (Mus musculus, L1210). The compound further displayed a T/C in the experiment on P388 of 136%. In addition, the O2 consumption in the experiment listed under Mus musculus came out at 68%. In the experiment on Nucleic Acid, the ΔTm stood at 4 °C.
Regarding `COc1cccc2c1C(=O)c1c(O)c3c(c(O)c1C2=O)C[C@@](O)(C(C)O)C[C@@H]3O[C@H]1C[C@H](N2CCCCC2)[C@H](O)[C@H](C)O1` (stereo partly specified), the pEC50 with L1210 [1] (Mus musculus, L1210) is 6.21; in the experiment with L1210 [2] (Mus musculus, L1210), 7.40. The T/C in the experiment on P388 is recorded as 162%. Also, the ΔTm with Nucleic Acid was 12.9 °C.
As for `COc1cccc2c1C(=O)c1c(O)c3c(c(O)c1C2=O)C[C@@](O)(C(=O)CO)C[C@@H]3O[C@H]1C[C@H](N)[C@H](O)[C@H](C)O1` [DOXORUBICIN], the pEC50 with L1210 [1] (Mus musculus, L1210) was 5.82; in the experiment on L1210 [2] (Mus musculus, L1210), 6.24. Also, the T/C in the experiment with P388 is 160%. Further, the O2 consumption in the experiment filed under Mus musculus is 100%. In addition, in the experiment with Nucleic Acid, the ΔTm was 13.4 °C.
As for `COc1cccc2c1C(=O)c1c(O)c3c(c(O)c1C2=O)C[C@@](O)(C(C)=O)C[C@@H]3OC1CC(NC2CCCCC2)C(O)C(C)O1` (stereo partly specified), the pEC50 in the experiment on L1210 [1] (Mus musculus, L1210) was 4.19; in the experiment on L1210 [2] (Mus musculus, L1210), 4.80. Moreover, the O2 consumption in the experiment filed under Mus musculus was found to be 57%. For the same compound, the ΔTm in the experiment on Nucleic Acid is 0.7 °C.
Regarding `COc1cccc2c1C(=O)c1c(O)c3c(c(O)c1C2=O)C[C@@](O)(C(C)=O)C[C@@H]3OC1CC(N2CCC(OC)CC2)C(O)C(C)O1` (stereo partly specified), the pEC50 was 6.20 with L1210 [1] (Mus musculus, L1210) and 6.92 in the experiment on L1210 [2] (Mus musculus, L1210). The compound further yielded a T/C in the experiment with P388 of 199%. Further, the O2 consumption in the experiment filed under Mus musculus stood at 82%. Moreover, in the experiment with Nucleic Acid, the ΔTm stood at 13.3 °C.
On to `COc1cccc2c1C(=O)c1c(O)c3c(c(O)c1C2=O)C[C@@](O)(C(C)O)C[C@@H]3O[C@H]1C[C@H](N2CCOCC2)[C@H](O)[C@H](C)O1` (stereo partly specified), for which the pEC50 was 5.66 in the experiment on L1210 [1] (Mus musculus, L1210) and 6.28 with L1210 [2] (Mus musculus, L1210). In the experiment with P388, this compound had a T/C of 153%. Also, the O2 consumption in the experiment listed under Mus musculus worked out at 29%. Further, the ΔTm in the experiment on Nucleic Acid is 4.1 °C.
Take `COc1cccc2c1C(=O)c1c(O)c3c(c(O)c1C2=O)C[C@@](O)(C(C)=O)C[C@@H]3O[C@H]1C[C@H](N)[C@H](O)[C@H](C)O1` [DAUNORUBICIN]: the pEC50 in the experiment with L1210 [1] (Mus musculus, L1210) was 6.18; in the experiment with L1210 [2] (Mus musculus, L1210), 6.48. In the experiment on P388, the T/C is listed as 130%.
For the compound `COc1cccc2c1C(=O)c1c(O)c3c(c(O)c1C2=O)C[C@@](O)(C(C)=O)C[C@@H]3OC1CC(N2CCCCC2)C(O)C(C)O1` (stereo partly specified), the pEC50 with L1210 [1] (Mus musculus, L1210) is 6.30; in the experiment on L1210 [2] (Mus musculus, L1210), 7.30. This compound also came in with a T/C with P388 of 177%. The O2 consumption in the experiment listed under Mus musculus came to 8%. In addition, in the experiment with Nucleic Acid, the ΔTm was 16.8 °C.
Regarding `COc1cccc2c1C(=O)c1c(O)c3c(c(O)c1C2=O)C[C@@](O)(C(C)=O)C[C@@H]3OC1CC(N2CCOCC2)C(O)C(C)O1` (stereo partly specified), the pEC50 was 6.12 and 6.47 in the experiment with L1210 [1]; 7.00 and 7.85 in the experiment on L1210 [2]. Besides, the T/C in the experiment on P388 was found to be 166%. Moreover, in the experiment filed under Mus musculus, the O2 consumption amounted to 25%. For the same compound, the ΔTm with Nucleic Acid was 6.1 °C.
As for `COc1cccc2c1C(=O)c1c(O)c3c(c(O)c1C2=O)C[C@@](O)(C(C)O)C[C@@H]3O[C@H]1C[C@H](N2CCC(OC)CC2)[C@H](O)[C@H](C)O1` (stereo partly specified), the pEC50 with L1210 [1] (Mus musculus, L1210) is 6.24; with L1210 [2] (Mus musculus, L1210), 7.10. In the experiment on P388, this compound displayed a T/C of 199%. The O2 consumption in the experiment listed under Mus musculus was 64%. For the same compound, the ΔTm with Nucleic Acid was 9.5 °C.
